Key:
Mus musculus [1] = assay: Body Weight Difference (BWD) of test animals administered with 400 mg/kg compound is determined on day 5 for P388 tumor cells; assay type: functional
Method in brief: (§1)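 P388 leukaemia: about 10^6 cells in ascitic fluid inoculated ip on day 0 (CD2F1 mice). Compound given ip in normal saline as a freshly prepared solution or suspension, once daily on days 1–5. Treated-minus-control body weight difference in g, taken as day 5 minus day 1 weight. Groups of six.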

Mus musculus [2] = assay: Body Weight Difference (BWD) of test animals administered with 100 mg/kg compound is determined on day 5 for P388 tumor cells; assay type: functional; method in brief: as §1
Mus musculus [3] = assay: Ability of 200 mg/kg of compound to kill tumor cells in mice is expressed as the log of the tumor cell population at the onset of treatment minus the log of the tumor cell population at the end of treatment.; assay type: functional
Mus musculus [4] = assay: Toxicity day evaluation was carried out on day 5 for animal dosed with 25 mg/kg compound; 6/6; assay type: organism-based; parameters: dose 25 mg/kg; conditions: in vivo
Mus musculus [5] = assay: The percent of the median survival time of test mice compared to control mice is determined for mice administered with 12.5 mg/kg compound.; assay type: functional
Mus musculus [6] = assay: Body Weight Difference (BWD) of test animals administered with 200 mg/kg compound is determined on day 5 for P388 tumor cells; assay type: functional; method in brief: as §1
Mus musculus [7] = assay: Body Weight Difference (BWD) of test animals administered with 50 mg/kg compound is determined on day 5 for P388 tumor cells; assay type: functional; method in brief: as §1
Mus musculus [8] = assay: Ability of 100 mg/kg of compound to kill tumor cells in mice is expressed as the log of the tumor cell population at the onset of treatment minus the log of the tumor cell population at the end of treatment.; assay type: functional
Mus musculus [9] = assay: Body Weight Difference (BWD) of test animals administered with 25 mg/kg compound is determined on day 5 for P388 tumor cells; assay type: functional; method in brief: as §1
Mus musculus [10] = assay: Toxicity day evaluation was carried out on day 5 for animal dosed with 200 mg/kg compound; 6/6; assay type: organism-based; parameters: dose 200 mg/kg; conditions: in vivo
Mus musculus [11] = assay: Ability of 50 mg/kg of compound to kill tumor cells in mice is expressed as the log of the tumor cell population at the onset of treatment minus the log of the tumor cell population at the end of treatment.; assay type: functional
Mus musculus [12] = assay: Toxicity day evaluation was carried out on day 5 for animal dosed with 100 mg/kg compound; 6/6; assay type: organism-based; parameters: dose 100 mg/kg; conditions: in vivo
Mus musculus [13] = assay: Toxicity day evaluation was carried out on day 5 for animal dosed with 50 mg/kg compound; 6/6; assay type: organism-based; parameters: dose 50 mg/kg; conditions: in vivo
Mus musculus [14] = assay: The percent of the median survival time of test mice compared to control mice is determined for mice administered with 50 mg/kg compound.; assay type: functional
Mus musculus [15] = assay: Toxicity day evaluation was carried out on day 5 for animal dosed with 12.5 mg/kg compound; 6/6; assay type: organism-based; parameters: dose 12.5 mg/kg; conditions: in vivo
Mus musculus [16] = assay: Toxicity day evaluation was carried out on day 5 for animal dosed with 400 mg/kg compound; 3/6; assay type: organism-based; parameters: dose 400 mg/kg; conditions: in vivo
Mus musculus [17] = assay: Body Weight Difference (BWD) of test animals administered with 12.5 mg/kg compound is determined on day 5 for P388 tumor cells; assay type: functional; method in brief: as §1
Mus musculus [18] = assay: The percent of the median survival time of test mice compared to control mice is determined for mice administered with 400 mg/kg compound; assay type: functional
Mus musculus [19] = assay: The percent of the median survival time of test mice compared to control mice is determined for mice administered with 100 mg/kg compound; assay type: functional
Mus musculus [20] = assay: Toxicity day evaluation was carried out on day 5 for animal dosed with 400 mg/kg compound; 6/6; assay type: organism-based; parameters: dose 400 mg/kg; conditions: in vivo
Mus musculus [21] = assay: The percent of the median survival time of test mice compared to control mice is determined for mice administered with 200 mg/kg compound; assay type: functional
Mus musculus [22] = assay: The percent of the median survival time of test mice compared to control mice is determined for mice administered with 400 mg/kg compound.; assay type: functional
Mus musculus [23] = assay: Ability of 12.5 mg/kg of compound to kill tumor cells in mice is expressed as the log of the tumor cell population at the onset of treatment minus the log of the tumor cell population at the end of treatment.; assay type: functional
Mus musculus [24] = assay: Ability of 25 mg/kg of compound to kill tumor cells in mice is expressed as the log of the tumor cell population at the onset of treatment minus the log of the tumor cell population at the end of treatment.; assay type: functional
Mus musculus [25] = assay: Ability of 400 mg/kg of compound to kill tumor cells in mice is expressed as the log of the tumor cell population at the onset of treatment minus the log of the tumor cell population at the end of treatment; assay type: functional
Mus musculus [26] = assay: Ability of 200 mg/kg of compound to kill tumor cells in mice is expressed as the log of the tumor cell population at the onset of treatment minus the log of the tumor cell population at the end of treatment; assay type: functional

Row | Structure (SMILES) | BWD (Mus musculus [1]) [g] | BWD (Mus musculus [2]) [g] | Survivors / animals tested (Mus musculus [4]) | BWD (Mus musculus [6]) [g] | BWD (Mus musculus [7]) [g] | BWD (Mus musculus [9]) [g] | Survivors / animals tested (Mus musculus [10]) | KE (Mus musculus [11]) | Survivors / animals tested (Mus musculus [12]) | Survivors / animals tested (Mus musculus [13]) | T/C (Mus musculus [14]) [%] | Survivors / animals tested (Mus musculus [15]) | BWD (Mus musculus [17]) [g] | Survivors / animals tested (Mus musculus [20]) | other results
1 | CSc1nc(COC(=O)NC(C)C)c(COC(=O)NC(C)C)n1Cc1ccccc1 | -3.2 | -0.3 | 6 | -2.2 | -0.5 | -1.5 | 6 | -0.42 | 6 | 6 | 110 | 6 | -0.2 | – | KE (Mus musculus [3]): -0.32; T/C (Mus musculus [5]): 98%; KE (Mus musculus [8]): -0.39; Survivors / animals tested (Mus musculus [16]): 3
2 | CC(C)NC(=O)OCc1ncn(-c2ccccc2)c1COC(=O)NC(C)C | -2.3 | 0.6 | 6 | 0.2 | 0.8 | -0.1 | 6 | – | 6 | 6 | 97 | 6 | -0.4 | 6 | T/C (Mus musculus [18]): 90%; T/C (Mus musculus [19]): 91%; T/C (Mus musculus [21]): 90%
3 | CSc1nc(COC(=O)NC(C)C)c(COC(=O)NC(C)C)n1C | -3.4 | -1.2 | 6 | -1.8 | 0 | 0.4 | 6 | -0.56 | 6 | 6 | 130 | 6 | 2.6 | 6 | T/C (Mus musculus [22]): 70%; KE (Mus musculus [23]): -1.4; KE (Mus musculus [24]): -0.91
4 | CNC(=O)OCc1nc(SC)n(Cc2ccccc2)c1COC(=O)NC | -1.2 | 0.4 | – | -0.4 | 0.9 | – | 6 | – | 6 | 6 | – | – | – | 6 | KE (Mus musculus [25]): -0.71; KE (Mus musculus [26]): -0.44
